# Source: ChEMBL document CHEMBL5724801, “EUbOPEN Chemogenomics Library - Multiplex” (2024)
# Several values for one entry are separate records, joined by “and”; a condition that tells them apart may be missing. Equal entries are not always repeated.
# Test system: HEK-293T
# Assay: Multiplex assay against HEK293T
# Assay type: toxicity, cell-based
# Details: human
# Outline: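 Live cells carried four stains from seeding: Hoechst33342, BioTracker Green Microtubule Cytoskeleton Dye, MitoTracker Red and Annexin V Alexa Fluor 680. They were imaged on a CQ1 microscope at 37°C and 5% CO2 after compound addition. Using CellPathfinder machine-learning gating, cells were split into Hoechst high-intensity objects or normal cells, normal cells into healthy, pyknosed or fragmented nuclei, and pyknosed cells into mitotic or apoptotic; tubulin, mitochondrial-mass and membrane-permeability phenotypes are per cents of healthy-nucleus cells.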
# [1] = 12 h, 1 µM, compound concentration 1 uM
# [2] = 12 h, 10 µM, compound concentration 10 uM
# [3] = 24 h, 1 µM, compound concentration 1 uM
# [4] = 24 h, 10 µM, compound concentration 10 uM
# [5] = 48 h, 1 µM, compound concentration 1 uM
# [6] = 48 h, 10 µM, compound concentration 10 uM
compound,measurement,setting,value
COc1ccc2nc3ccc(OC)cc3c(SCCCN)c2c1.Cl,Population Apoptotic (%),[1],9.64% and 17.91%
same,Population Fragmented Nuclei (%),[1],1.39% and 4.49%
same,Population Hoechst High Intensity Objects (%),[1],0.55% and 0%
same,Population Membrane Permeable-Phenotype (%),[1],1.06% and 0%
same,Population Mitotic Cells (%),[1],90.36% and 82.09%
same,Population Normal (%),[1],99.45% and 100%
same,Population Pyknosed Nuclei (%),[1],46.24% and 85.9%
same,Population Tubulin-Different-Phenotype (%),[1],5.85% and 13.33%
same,Total Cell Count,[1],361 and 156
same,Population Apoptotic (%),[2],19.66% and 51.55%
same,Population Fragmented Nuclei (%),[2],81.39% and 89.94%
same,Population Healthy Nuclei (%),[2],8.58% and 2.44%
same,Population Hoechst High Intensity Objects (%),[2],3.16% and 0.62%
same,Population Membrane Permeable-Phenotype (%),[2],0% and 3.23%
same,Population Mitochondria Different-Phenotype (%),[2],15% and 9.68%
same,Population Mitotic Cells (%),[2],80.34% and 48.45%
same,Population Normal (%),[2],96.84% and 99.38%
same,Population Pyknosed Nuclei (%),[2],10.03% and 7.63%
same,Population Tubulin-Different-Phenotype (%),[2],31% and 48.39%
same,Total Cell Count,[2],1204 and 1280
same,Population Apoptotic (%),[3],11.89% and 22.43%
same,Population Fragmented Nuclei (%),[3],1.64% and 2.45%
same,Population Healthy Nuclei (%),[3],72.36% and 31.9%
same,Population Hoechst High Intensity Objects (%),[3],0% and 0.61%
same,Population Membrane Permeable-Phenotype (%),[3],1.51% and 3.85%
same,Population Mitochondria Different-Phenotype (%),[3],22.86% and 15.38%
same,Population Mitotic Cells (%),[3],88.11% and 77.57%
same,Population Normal (%),[3],100% and 99.39%
same,Population Pyknosed Nuclei (%),[3],26% and 65.64%
same,Population Tubulin-Different-Phenotype (%),[3],16.33% and 11.54%
same,Population Apoptotic (%),[4],66.98% and 59.74%
same,Population Fragmented Nuclei (%),[4],80.88% and 91.28%
same,Population Healthy Nuclei (%),[4],10.6% and 3.22%
same,Population Hoechst High Intensity Objects (%),[4],1.74% and 0.85%
same,Population Membrane Permeable-Phenotype (%),[4],2.27% and 2.22%
same,Population Mitochondria Different-Phenotype (%),[4],31.06% and 15.56%
same,Population Mitotic Cells (%),[4],33.02% and 40.26%
same,Population Normal (%),[4],98.26% and 99.15%
same,Population Pyknosed Nuclei (%),[4],8.51% and 5.5%
same,Population Tubulin-Different-Phenotype (%),[4],37.88% and 35.56%
same,Total Cell Count,[4],1267 and 1411
same,Population Fragmented Nuclei (%),[5],3.15% and 5.62%
same,Population Healthy Nuclei (%),[5],85.43% and 51.69%
same,Population Hoechst High Intensity Objects (%),[5],0.08% and 0.56%
same,Population Membrane Permeable-Phenotype (%),[5],4.52% and 2.17%
same,Population Mitochondria Different-Phenotype (%),[5],15.94% and 31.52%
same,Population Mitotic Cells (%),[5],95.17% and 75%
same,Population Normal (%),[5],99.92% and 99.44%
same,Population Apoptotic (%),[6],52.58% and 29.51%
same,Population Fragmented Nuclei (%),[6],73.59% and 92.69%
same,Population Hoechst High Intensity Objects (%),[6],4.79% and 2.09%
same,Population Membrane Permeable-Phenotype (%),[6],4.62% and 6.67%
same,Population Mitochondria Different-Phenotype (%),[6],54.23% and 53.33%
same,Population Mitotic Cells (%),[6],47.42% and 70.49%
same,Population Normal (%),[6],95.21% and 97.91%
same,Population Pyknosed Nuclei (%),[6],7.17% and 4.2%
same,Total Cell Count,[6],1420 and 1482
CSc1ccccc1N1CCN(CCCCCC(=O)NC2CCCc3ccccc32)CC1.Cl (centres undefined),Population Apoptotic (%),[1],45%
same,Population Fragmented Nuclei (%),[1],6%
same,Population Healthy Nuclei (%),[1],74%
same,Population Hoechst High Intensity Objects (%),[1],8% and 12%
same,Population Membrane Permeable-Phenotype (%),[1],0%
same,Population Mitochondria Different-Phenotype (%),[1],68% and 75%
same,Population Mitotic Cells (%),[1],54%
same,Population Normal (%),[1],91% and 87%
same,Population Pyknosed Nuclei (%),[1],18% and 19%
same,Population Tubulin-Different-Phenotype (%),[1],59% and 43%
same,Total Cell Count,[1],391 and 322
same,Population Apoptotic (%),[2],80% and 79%
same,Population Fragmented Nuclei (%),[2],8% and 5%
same,Population Healthy Nuclei (%),[2],68% and 74%
same,Population Hoechst High Intensity Objects (%),[2],15% and 16%
same,Population Membrane Permeable-Phenotype (%),[2],0%
same,Population Mitochondria Different-Phenotype (%),[2],97%
same,Population Mitotic Cells (%),[2],20%
same,Population Normal (%),[2],84% and 83%
same,Population Pyknosed Nuclei (%),[2],22% and 19%
same,Population Tubulin-Different-Phenotype (%),[2],59% and 65%
same,Total Cell Count,[2],316 and 304
same,Population Apoptotic (%),[3],36% and 41%
same,Population Fragmented Nuclei (%),[3],8%
same,Population Healthy Nuclei (%),[3],79% and 75%
same,Population Hoechst High Intensity Objects (%),[3],4% and 7%
same,Population Membrane Permeable-Phenotype (%),[3],0%
same,Population Mitochondria Different-Phenotype (%),[3],50% and 70%
same,Population Mitotic Cells (%),[3],63% and 58%
same,Population Normal (%),[3],95% and 92%
same,Population Pyknosed Nuclei (%),[3],11% and 16%
same,Population Tubulin-Different-Phenotype (%),[3],41% and 44%
same,Total Cell Count,[3],508 and 356
same,Population Apoptotic (%),[4],75% and 69%
same,Population Fragmented Nuclei (%),[4],5% and 7%
same,Population Healthy Nuclei (%),[4],70% and 73%
same,Population Hoechst High Intensity Objects (%),[4],21% and 20%
same,Population Membrane Permeable-Phenotype (%),[4],0%
same,Population Mitochondria Different-Phenotype (%),[4],98% and 97%
same,Population Mitotic Cells (%),[4],24% and 30%
same,Population Normal (%),[4],78% and 79%
same,Population Pyknosed Nuclei (%),[4],23% and 18%
same,Population Tubulin-Different-Phenotype (%),[4],53% and 48%
same,Total Cell Count,[4],303 and 315
same,Population Apoptotic (%),[5],32% and 45%
same,Population Fragmented Nuclei (%),[5],10%
same,Population Healthy Nuclei (%),[5],78% and 76%
same,Population Hoechst High Intensity Objects (%),[5],4% and 6%
same,Population Membrane Permeable-Phenotype (%),[5],0%
same,Population Mitochondria Different-Phenotype (%),[5],39% and 59%
same,Population Mitotic Cells (%),[5],67% and 54%
same,Population Normal (%),[5],95% and 93%
same,Population Pyknosed Nuclei (%),[5],10% and 13%
same,Population Tubulin-Different-Phenotype (%),[5],27% and 31%
same,Total Cell Count,[5],747 and 471
same,Population Apoptotic (%),[6],76% and 56%
same,Population Fragmented Nuclei (%),[6],11% and 13%
same,Population Healthy Nuclei (%),[6],73%
same,Population Hoechst High Intensity Objects (%),[6],28% and 18%
same,Population Membrane Permeable-Phenotype (%),[6],0%
same,Population Mitochondria Different-Phenotype (%),[6],97% and 93%
same,Population Mitotic Cells (%),[6],23% and 43%
same,Population Normal (%),[6],71% and 81%
same,Population Pyknosed Nuclei (%),[6],14% and 13%
same,Population Tubulin-Different-Phenotype (%),[6],67% and 56%
same,Total Cell Count,[6],365 and 385
Cc1noc(-c2ccc(-c3ccc(CC(=O)O)cc3)cc2)c1NC(=O)O[C@H](C)c1ccccc1Cl,Population Apoptotic (%),[1],29% and 59%
same,Population Fragmented Nuclei (%),[1],7% and 4%
same,Population Healthy Nuclei (%),[1],79% and 77%
same,Population Hoechst High Intensity Objects (%),[1],5% and 11%
same,Population Membrane Permeable-Phenotype (%),[1],0%
same,Population Mitochondria Different-Phenotype (%),[1],38% and 69%
same,Population Mitotic Cells (%),[1],70% and 40%
same,Population Normal (%),[1],94% and 88%
same,Population Pyknosed Nuclei (%),[1],13% and 17%
same,Population Tubulin-Different-Phenotype (%),[1],29% and 28%
same,Total Cell Count,[1],403 and 296
same,Population Apoptotic (%),[2],51% and 41%
same,Population Fragmented Nuclei (%),[2],11% and 8%
same,Population Healthy Nuclei (%),[2],68% and 72%
same,Population Hoechst High Intensity Objects (%),[2],7% and 14%
same,Population Membrane Permeable-Phenotype (%),[2],0%
same,Population Mitochondria Different-Phenotype (%),[2],72% and 69%
same,Population Mitotic Cells (%),[2],48% and 58%
same,Population Normal (%),[2],92% and 85%
same,Population Pyknosed Nuclei (%),[2],20% and 18%
same,Population Tubulin-Different-Phenotype (%),[2],65% and 34%
same,Total Cell Count,[2],295 and 341
same,Population Apoptotic (%),[3],22% and 40%
same,Population Fragmented Nuclei (%),[3],10% and 9%
same,Population Healthy Nuclei (%),[3],79% and 80%
same,Population Hoechst High Intensity Objects (%),[3],5% and 7%
same,Population Membrane Permeable-Phenotype (%),[3],0%
same,Population Mitochondria Different-Phenotype (%),[3],23% and 42%
same,Population Mitotic Cells (%),[3],77% and 60%
same,Population Normal (%),[3],94% and 92%
same,Population Pyknosed Nuclei (%),[3],9%
same,Population Tubulin-Different-Phenotype (%),[3],17% and 20%
same,Total Cell Count,[3],570 and 378
same,Population Apoptotic (%),[4],39% and 32%
same,Population Fragmented Nuclei (%),[4],7% and 9%
same,Population Healthy Nuclei (%),[4],76% and 75%
same,Population Hoechst High Intensity Objects (%),[4],8% and 16%
same,Population Membrane Permeable-Phenotype (%),[4],1% and 0%
same,Population Mitochondria Different-Phenotype (%),[4],58% and 53%
same,Population Mitotic Cells (%),[4],60% and 68%
same,Population Normal (%),[4],91% and 83%
same,Population Pyknosed Nuclei (%),[4],16% and 15%
same,Population Tubulin-Different-Phenotype (%),[4],47% and 38%
same,Total Cell Count,[4],352 and 390
same,Population Apoptotic (%),[5],17% and 35%
same,Population Fragmented Nuclei (%),[5],11% and 12%
same,Population Healthy Nuclei (%),[5],82% and 76%
same,Population Hoechst High Intensity Objects (%),[5],4%
same,Population Membrane Permeable-Phenotype (%),[5],1% and 0%
same,Population Mitochondria Different-Phenotype (%),[5],20% and 34%
same,Population Mitotic Cells (%),[5],82% and 64%
same,Population Normal (%),[5],95%
same,Population Pyknosed Nuclei (%),[5],5% and 10%
same,Population Tubulin-Different-Phenotype (%),[5],14% and 21%
same,Total Cell Count,[5],930 and 494
same,Population Apoptotic (%),[6],38% and 46%
same,Population Fragmented Nuclei (%),[6],10% and 13%
same,Population Healthy Nuclei (%),[6],79% and 74%
same,Population Hoechst High Intensity Objects (%),[6],6% and 10%
same,Population Membrane Permeable-Phenotype (%),[6],0% and 1%
same,Population Mitochondria Different-Phenotype (%),[6],40% and 35%
same,Population Mitotic Cells (%),[6],61% and 53%
same,Population Normal (%),[6],93% and 89%
same,Population Pyknosed Nuclei (%),[6],10% and 11%
same,Population Tubulin-Different-Phenotype (%),[6],33% and 25%
same,Total Cell Count,[6],445 and 508
